The target in the assay is T1, C5a anaphylatoxin chemotactic receptor 1 (Homo sapiens, UniProt P21730).
T1 sequence (P21730 whole entry): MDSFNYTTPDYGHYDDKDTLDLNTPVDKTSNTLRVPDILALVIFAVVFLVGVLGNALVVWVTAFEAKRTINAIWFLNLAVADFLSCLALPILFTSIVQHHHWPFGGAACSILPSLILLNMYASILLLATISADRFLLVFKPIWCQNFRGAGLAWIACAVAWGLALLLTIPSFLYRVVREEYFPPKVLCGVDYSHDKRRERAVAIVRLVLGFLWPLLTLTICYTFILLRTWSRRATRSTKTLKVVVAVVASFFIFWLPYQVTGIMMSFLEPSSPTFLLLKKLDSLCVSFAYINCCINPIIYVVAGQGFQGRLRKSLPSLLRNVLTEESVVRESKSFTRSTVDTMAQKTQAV
The assay is described as follows: Release of beta-glucuronidase from human polymorphonuclear leukocytes(PMN). The class given is functional. The procedure, abridged:
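Human PMNs pretreated with cytochalasin B (5 μg/mL, 10 min, 37 °C). 10^6 cells incubated with stimulant 60 min at 37 °C, then centrifuged. Supernatant reacted with 0.01 M p-nitrophenyl β-D-glucuronide in 0.1 M sodium acetate pH 4 for 18 h, in triplicate. Stopped with 0.4 M glycine pH 10. EC50 from dose-response.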

Where a SMILES comes first, the peptide text is derived from it. Bounds are passed on as bounds.

For orientation: EC50 means the concentration needed to bring the measured effect to its halfway point. A high value points to a less potent agent. In the case of H-ISHKDMQLGR-OH, the response was half-maximal at 0.0123 µM (EC50).

H-YSFKGLLLGR-OH showed an EC50 of 27.7 µM.

Turning to `CSCC[C@H](NC(=O)[C@H](CC(=O)O)NC(=O)[C@H](CCCCN)NC(=O)[C@H](Cc1ccccc1)NC(=O)[C@H](CO)NC(=O)[C@@H](N)Cc1ccc(O)cc1)C(=O)N1CCC[C@H]1C(=O)N[C@@H](C)C(=O)NCC(=O)N[C@@H](CCCNC(=N)N)C(=O)O`, the response was half-maximal at 680 µM (EC50).

For the molecule `CSCC[C@H](NC(=O)[C@H](CC(=O)O)NC(=O)[C@H](CCCCN)NC(=O)[C@H](Cc1ccccc1)NC(=O)[C@H](CO)NC(=O)[C@@H](N)Cc1ccc(O)cc1)C(=O)N1CCC[C@H]1C(=O)N[C@@H](CC(C)C)C(=O)NCC(=O)N[C@@H](CCCNC(=N)N)C(=O)O`, the EC50 was 80 µM.

Regarding `CC(C)C[C@H](NC(=O)[C@@H]1CCCN1C(=O)[C@H](C)NC(=O)[C@H](CC(=O)O)NC(=O)[C@H](CCCCN)NC(=O)[C@H](Cc1ccccc1)NC(=O)[C@H](CO)NC(=O)[C@@H](N)Cc1ccc(O)cc1)C(=O)NCC(=O)N[C@@H](CCCNC(=N)N)C(=O)O`, the midpoint of the response, the EC50, lay at 207 µM.

Turning to H-YSFKDCPLGR-OH, the EC50 is greater than 1000 µM.

As to H-YSFKDMQLGR-OH, the EC50 was 520 µM.

Take `CC(C)C[C@H](NC(=O)[C@@H]1CCCN1C(=O)[C@H](CS)NC(=O)[C@H](CC(=O)O)NC(=O)[C@H](CCCCN)NC(=O)[C@H](Cc1ccccc1)NC(=O)[C@H](CO)NC(=O)[C@@H](N)Cc1ccc(O)cc1)C(=O)N[C@@H](CS)C(=O)N[C@@H](CCCNC(=N)N)C(=O)O` (H-YSFKDCPLCR-OH): the EC50 is greater than 1000 µM.

For the molecule H-YSFKGMLLGR-OH, the response was half-maximal at 70 µM (EC50).

In turn, `CSCC[C@H](NC(=O)[C@H](CC(=O)O)NC(=O)[C@H](CCCCN)NC(=O)[C@H](Cc1ccccc1)NC(=O)[C@H](CO)NC(=O)[C@@H](N)Cc1ccc(O)cc1)C(=O)N[C@@H](CCC(N)=O)C(=O)N[C@@H](CC(C)C)C(=O)N1CCC[C@H]1C(=O)N[C@@H](CCCNC(=N)N)C(=O)O` showed an EC50 greater than 1000 µM.

H-YSFKDMQPGR-OH gave an EC50 of 42 µM.

Source of the values: ChEMBL document CHEMBL1128551, “Decapeptide agonists of human C5a: the relationship between conformation and neutrophil response” (J Med Chem, 1995).
